Experiments:
[1] = Antagonism of the zolmitriptan-mediated response tested at 1 uM; format: functional
In short: (§1)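 Membranes of C6-glia cells stably expressing h5-HT1B were preincubated with zolmitriptan concentration series, with or without antagonist (1 μM or 10 μM), in 20 mM Hepes pH 7.4 containing 30 μM GDP, 100 mM NaCl, 3 mM MgCl2 and 0.2 mM ascorbic acid, 30 min at 25 °C. [35S]GTPγS (500 pM) was then added for 30 min. pA2 was derived from concentration ratios. Mean ± SD of 2–4 experiments, each in triplicate.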

[2] = target: T1, 5-hydroxytryptamine receptor 1B (Homo sapiens, UniProt P28222); test: Intrinsic activity for Antagonism of 5-hydroxytryptamine 1B receptor-mediated stimulation of [35S]GTP gamma S binding; format: functional
In short: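 [35S]GTPγS binding to C6-glia/h5-HT1B membranes (20–120 μg protein) in 20 mM Hepes pH 7.4 with 30 μM GDP, 100 mM NaCl, 3 mM MgCl2 and 0.2 mM ascorbate. Compound was incubated 30 min at 25 °C, then 500 pM [35S]GTPγS was added for 30 min. Emax is given as % of the response to 10 μM 5-HT, and EC50 is relative to each compound's own maximum. Mean ± SD of 2–4 experiments, each in triplicate.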

[3] = target: T1, 5-hydroxytryptamine receptor 1B; test: Binding affinity for 5-hydroxytryptamine 1B receptor in C6-glial transfected cell type using [3H]5-CT as radioligand
In short: (§2)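 Radioligand binding on membranes from HeLa/HA7 cells (h5-HT1A), transfected Cos-7 cells (h5-HT1D) or C6-glia cells stably transfected with h5-HT1B. Values are mean or mean ± SD of 2–3 independent experiments, each in triplicate.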

[4] = Determined KB value of the compound; format: functional; in short: as §1
[5] = target: T1, 5-hydroxytryptamine receptor 1B; test: Binding affinity for 5-hydroxytryptamine 1B receptor in C6-glial transfected cell type using [3H]GR-125743 as radioligand; in short: as §2
[6] = target: 5-hydroxytryptamine receptor 1D (Homo sapiens, UniProt P28221); test: Binding affinity for 5-hydroxytryptamine 1D receptor in Cos-7 transfected cell type using [3H]5-CT as radioligand; in short: as §2
[7] = target: T2, 5-hydroxytryptamine receptor 1A (Homo sapiens, UniProt P08908); test: Binding affinity for 5-hydroxytryptamine 1A receptor in HeLa transfected cell type using [3H]8-OH-DPAT as radioligand; in short: as §2
T2 sequence (P08908 whole entry): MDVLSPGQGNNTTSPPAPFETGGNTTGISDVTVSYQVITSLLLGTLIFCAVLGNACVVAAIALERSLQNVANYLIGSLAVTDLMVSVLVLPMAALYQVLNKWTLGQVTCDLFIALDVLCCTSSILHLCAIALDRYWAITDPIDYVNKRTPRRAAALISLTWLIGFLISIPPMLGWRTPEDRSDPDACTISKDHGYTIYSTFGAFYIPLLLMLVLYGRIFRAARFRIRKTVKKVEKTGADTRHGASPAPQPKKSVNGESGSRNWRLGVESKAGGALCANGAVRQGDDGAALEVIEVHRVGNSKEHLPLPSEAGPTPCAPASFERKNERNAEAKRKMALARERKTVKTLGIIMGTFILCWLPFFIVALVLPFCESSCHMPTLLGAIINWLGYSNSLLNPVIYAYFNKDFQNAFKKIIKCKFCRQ

[8] = Antagonism of the zolmitriptan-mediated response tested at 10 uM; format: functional; in short: as §1

Sequence of 5-hydroxytryptamine receptor 1D (P28221 whole entry): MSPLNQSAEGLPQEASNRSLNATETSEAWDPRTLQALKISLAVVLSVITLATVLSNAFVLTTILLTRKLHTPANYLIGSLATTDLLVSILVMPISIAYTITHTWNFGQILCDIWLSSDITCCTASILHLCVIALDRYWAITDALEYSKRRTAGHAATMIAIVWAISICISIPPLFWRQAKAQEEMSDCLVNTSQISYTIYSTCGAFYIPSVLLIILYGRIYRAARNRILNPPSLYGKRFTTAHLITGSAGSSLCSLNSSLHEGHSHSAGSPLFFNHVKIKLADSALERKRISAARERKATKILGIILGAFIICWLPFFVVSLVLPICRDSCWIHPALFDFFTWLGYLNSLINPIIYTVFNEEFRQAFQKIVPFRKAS
T1 sequence (P28222 whole entry): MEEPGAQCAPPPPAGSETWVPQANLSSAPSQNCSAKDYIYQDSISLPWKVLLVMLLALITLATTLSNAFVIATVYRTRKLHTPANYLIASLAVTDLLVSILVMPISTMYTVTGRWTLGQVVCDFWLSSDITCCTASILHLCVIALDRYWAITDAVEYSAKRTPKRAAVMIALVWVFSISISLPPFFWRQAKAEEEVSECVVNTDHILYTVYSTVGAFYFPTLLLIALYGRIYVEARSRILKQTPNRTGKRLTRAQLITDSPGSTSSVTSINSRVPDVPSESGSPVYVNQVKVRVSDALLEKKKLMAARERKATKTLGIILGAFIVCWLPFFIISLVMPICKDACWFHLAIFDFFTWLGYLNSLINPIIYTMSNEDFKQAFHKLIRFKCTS

| SMILES | EC50 [1] | Activity [2] | Ki [3] | Ki [5] | Ki [6] | Ki [7] | EC50 [8] | Kb [4] |
| --- | --- | --- | --- | --- | --- | --- | --- | --- |
| COc1ccc(C(=O)Nc2ccc(-c3ccncc3)cc2)cc1C=CCN(C)C | 3.3 µM | 2.3 | 0.019 µM | 0.0061 µM | 0.169 µM | 0.633 µM |  | 0.0194 µM |
| CN(C)CCCc1cc(C(=O)Nc2ccc(-c3ccncc3)cc2)ccc1O [GR-55562] | 3 µM | -3.7 | 0.0121 µM | 0.014 µM | 0.7 µM | 0.842 µM |  | 0.0213 µM |

More lines, in order of falling Ki [3], values ahead:

| EC50 [1] | Activity [2] | Ki [3] | Ki [5] | Ki [6] | Ki [7] | EC50 [8] | SMILES | Kb [4] |
| --- | --- | --- | --- | --- | --- | --- | --- | --- |
| 2.85 µM | 4 | 0.0701 µM | 0.0154 µM | 0.54 µM | > 1 µM |  | COc1ccc(C(=O)Nc2ccc(-c3ccncc3)cc2)cc1CCCN(C)C | 0.0227 µM |
|  | 32.3 | 0.0162 µM | 0.0223 µM | 1.2 µM | > 1 µM | 0.837 µM | COc1ccc(C(=O)Nc2ccc(-c3ccncc3)cc2)cc1C#CCN(C)C |  |
|  | 23 | 0.0136 µM | 0.0188 µM | 0.56 µM | > 1 µM | 4.3 µM | COc1ccc(C(=O)Nc2ccc(-c3ccncc3)cc2)cc1/C=C/CN(C)C |  |

Reference: ChEMBL document CHEMBL1130199, “Differentiation between partial agonists and neutral 5-HT1B antagonists by chemical modulation of 3-[3-(N,N-dimethylamino)propyl]-4-hydroxy- N-[4-(pyridin-4-yl)phenyl]benzamide (GR-55562)” (J Med Chem, 1997)
